An excerpt weighted towards active compounds, which were near 2.5% of everything screened.
OX1R antag-1 = human HCRTR1 antagonism; CHO/OX1R cells, Fluo-8 calcium fluorescence, orexin A; inhibition, % at 5 µM; hit rate 0.43% among 330,000; AID 434989;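 active = inhibition above its plate's threshold, mean inhibition of all tested compounds on the plate plus 3 SD, cut at about 37% in these data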;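 note: 0% = orexin A challenge wells and 100% = SB-334867-A antagonist wells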
Target sequence (O43613 whole entry, looked up): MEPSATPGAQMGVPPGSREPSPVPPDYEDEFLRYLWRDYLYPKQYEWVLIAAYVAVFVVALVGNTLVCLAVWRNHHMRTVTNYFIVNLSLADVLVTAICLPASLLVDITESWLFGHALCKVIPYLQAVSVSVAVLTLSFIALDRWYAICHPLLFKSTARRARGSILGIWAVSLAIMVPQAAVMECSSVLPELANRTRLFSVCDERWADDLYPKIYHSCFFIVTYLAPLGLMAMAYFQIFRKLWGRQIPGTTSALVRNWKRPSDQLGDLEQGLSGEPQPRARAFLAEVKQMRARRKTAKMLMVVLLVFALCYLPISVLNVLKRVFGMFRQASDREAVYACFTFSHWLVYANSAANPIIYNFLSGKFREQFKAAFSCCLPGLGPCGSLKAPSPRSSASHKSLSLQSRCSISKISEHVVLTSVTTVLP
OX1R antag-2 = OX1R (human) antagonism; O43613; OX1R-expressing cells, FRET antagonist read-out; inhibition, % at 6.6 µM; hit rate 1.8% among 330,000; AID 485270; in the data active = inhibition mostly above about 38%, no sharp cut-off; inactive = mostly below about 40%;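 note: 0% = agonist challenge alone and 100% = reference antagonist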
CHO parental Ca = signal in parental CHO cells, OX1R antagonist counter-screen; hit rate 0.63% among 330,000; AID 463079; parental CHO-K1, ATP-induced calcium, Fluo-8 fluorescence; inhibition, % at 5.6 µM;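 active = inhibition above that plate's mean sample inhibition plus 3 SD, cut at about 26% in these data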;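 note: 0% = ATP-challenged DMSO wells and 100% = DMSO wells without ATP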
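Material: Parental CHO cells | Reagent: ATP | Compound dosing: Single nominal dose of 5.6 µM per compound | Detection: Intracellular calcium via Fluo-8 no-wash fluorescent dye | Read-out: % inhibition of ATP-induced calcium mobilization | Benchmarks: Low control ATP plus DMSO, high control DMSO only | Replicates: Singlicate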
TRPML3 agonist = activates the human TRPML3 channel; Q8TDD5; AID 1448; HEK293 TRPML3-YFP, Fluo-8 calcium fluorescence; 100% = the carbachol control signal; hit rate 0.29% among 220,000; activation, % at 3 µM;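 active = activation above its plate's cutoff, the mean activation of the plate's test wells plus 3 SD, cut at about 12% in these data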;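 note: 0% = DMSO only wells and 100% = carbachol wells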
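Test system – HEK293 line with stable expression of human TRPML3-YFP channel · Control set – carbachol 87 µM final as high control (100%), DMSO as low control (0%) · Signal – Fluo-8 calcium dye fluorescence, ex 470-495, em 515-575 nm · Incubation – 1-h 37 °C dye load, 5-s basal, 120-s post-compound reads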
TRPN1 ag = agonists of zebrafish TRPN1 channel; activation, % at 3 µM; HEK293 zebrafish TRPN1-YFP, Fluo-8 calcium fluorescence; 100% = response to 87 µM carbachol; hit rate 0.18% among 220,000;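 active = activation above its plate's cutoff, the mean activation of test wells on that plate plus 3 SD, cut at about 19% in these data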;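 note: 0% = DMSO alone and 100% = 87 µM carbachol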
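Control set: carbachol 87 µM as high control, DMSO as low control; system: HEK293 stable line with zebrafish TRPN1-YFP; read-out: % activation versus carbachol response; detection: intracellular calcium fluorescence with Fluo-8; doses: single test compound dose, 3 µM nominal, 0.3% DMSO; schedule: dye 1 h 37 °C plus 30 min RT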
OX1R HTRF confirm = confirmation of human orexin 1 receptor antagonists, HTRF format. shares compounds with OX1R antag-2. inhibition, % at 6.6 µM. OX1R-expressing cells, HTRF antagonist assay. hit rate 49% among 1,800. AID 492964; in the data active = inhibition above about 55%;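 note: CHO cells expressing OX1R stimulated with orexin A at about EC80; 0% = agonist challenge alone and 100% = reference antagonist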
CHO-K1 HTRF cnt = signal in parental CHO-K1 cells, OX1R antagonist counter-screen; shares compounds with OX1R antag-2; HTRF counterscreen; inhibition, % at 6.6 µM; hit rate 48% among 1,800; AID 493232; in the data active = inhibition above about 17%;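 note: 0% = agonist challenge with vehicle and 100% = vehicle alone without agonist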
* = called active by the depositor; . = not tested or not shown; ! = a repeat was not active.

SMILES	OX1R antag-1	OX1R antag-2	CHO parental Ca	TRPML3 agonist	TRPN1 ag	OX1R HTRF confirm	CHO-K1 HTRF cnt
COc1cccc2oc3cc(C#Cc4ccccn4)ccc3c(=O)c12	-26	79*	-35	.	.	64*	13
CC1CC(C)CN(C(=O)c2ccc(S(=O)(=O)N3CC(C)CC(C)C3)cc2)C1 (stereo not given)	-31	13	-20	.	.	.	.
CC(=O)c1c(C)nn(CC(=O)NC2CCCN(Cc3ccc(CC(C)C)cc3)C2)c1C (stereo not given)	-24	5	-17	.	.	.	.
Cc1nc(S/C(C(=O)O)=C2/C(=O)Nc3ccccc32)n[nH]1	-6	78*	-2	0	-1	42	46*
Cc1[nH]c2ccccc2c1/C=C/c1nc2ccccc2c(=O)[nH]1	-25	87*	3	1	0	75*	12
C/C=N/NC(=O)c1cc(Br)ccc1O	-2	77*	-2	2	2	21	3
CCN(Cc1ccccc1)C(=O)CCS(=O)(=O)c1ccc2c(c1)n(C)c(=O)c(=O)n2C	-34	17	-5	.	.	.	.
CCCCN1CC[C@H]2C=CC[C@@H](C(=O)NCCc3ccccc3)[C@H]2C1=O	-6	40	-10	.	.	.	.
O=C1NC(=S)N/C1=C/c1cccc([N+](=O)[O-])c1	-5	93*	-11	1	0	31	40*
COc1ccc(-n2nc([N+](=O)[O-])c(=NCCc3ccc(OC)c(OC)c3)n2O)cc1	-9	84*	1	2	3	46	54*
COc1ccc(S(=O)(=O)N2CCCCC2)cc1NC(=O)c1cc(C)on1	-9	2	-18	1	0	.	.
COc1ccc(-n2nc([N+](=O)[O-])c(=NCc3cccnc3)n2O)cc1	-3	123*	-9	0	-1	61*	78*
O=C(O)CCC(C(=O)O)n1c(O)c(C2=c3ccccc3=NC2=O)sc1=S (stereo not given)	0	150*	0	1	0	68*	105*
CCCc1cc(=O)oc2c(CN3CCCC3)c(O)ccc12	-24	94*	-14	0	1	14	1
CNC(=O)NNC(=O)c1csc(Cc2c(Cl)sc3ccc(Cl)cc23)n1	-10	-2	-18	-1	1	.	.
CC(CCc1ccccc1)NC(=O)COC(=O)c1cccc(N(C)C)c1 (stereo not given)	-40	-5	-30	.	.	.	.
COc1ccc(S(=O)(=O)N2CCSC2c2ccc(OC)c(OC)c2)cc1 (stereo not given)	6	26	-4	0	2	.	.
Cc1ccc[n+](-c2nc3ccccc3nc2C(=C=[N-])C#N)c1	5	96*	4	1	3	36	41*
Cc1ccc(CN2CCN(c3cccc4[nH]ccc34)CC2)cc1	-12	-5	-10	.	.	.	.
O=C1c2cccc3cc([N+](=O)[O-])cc(c23)C(=O)N1c1nncs1	-18	78*	-8	.	.	61*	86*
Cc1c(NC(=O)COC(=O)CCc2c[nH]c3ccccc23)c(=O)n(-c2ccccc2)n1C	-14	10	4	.	.	.	.
O=C1CCCC(O)=C1N=Nc1ccc(C(=O)O)cc1	6	86*	-4	1	1	72*	64*
O=c1oc(-c2ccc(Br)cc2)nc2ccccc12	-6	10	-10	.	.	.	.
COc1ccc(C(=O)NNC(=S)NC(=O)c2ccc(OC)cc2)cc1	23	7	12	.	.	.	.
COc1ccc(CN2C(=O)[C@H]3Cc4c([nH]c5ccccc45)C(C)(C)N3C2=O)cc1	-3	12	-7	.	.	.	.
SMILES	OX1R antag-1	OX1R antag-2	CHO parental Ca	TRPML3 agonist	TRPN1 ag	OX1R HTRF confirm	CHO-K1 HTRF cnt
COc1ccc(-c2cc(C(F)(F)F)n3ncc(C(=O)O)c3n2)cc1OC	14	82*	-3	1	2	32	55*
CC(C)(CNC(=O)c1ccc(S(=O)(=O)Nc2ccc(Cl)cc2)cc1)N1CCOCC1	2	-1	0	.	.	.	.
Cc1onc(-c2ccccc2)c1C(=O)OCC(=O)NC(=O)c1ccccc1	-20	25	-8	.	.	.	.
CCOC(=O)c1sc(NC(=O)CCN2C(=O)C3CCCCC3C2=O)cc1C (stereo not given)	-30	9	-26	.	.	.	.
O=C(NCCCN1CCOCC1)c1cc(Cl)ccc1[N+](=O)[O-]	6	30	-3	0	-1	.	.
CCOc1ncccc1C(=O)Nc1ccc(OC)c(S(=O)(=O)N2CCCCC2)c1	-32	13	-1	0	-1	.	.
COc1ccc(/C=N/NC(=O)Nc2cccc3nsnc23)cc1OC	19	82*	-13	0	0	67*	-5
O=C(N/N=C/c1ccc2cccc(OCc3ccccc3)c2n1)c1ccc(Cl)cc1	-2	79*	-15	0	0	37	-2
CCOC(=O)c1nnn(-c2ccc([N+](=O)[O-])cc2)c1C	-7	111*	2	1	-1	42	54*
O=C(Nc1ccnn1C1CCN(Cc2ccc(CO)o2)CC1)c1ccccc1	-8	-5	-4	.	.	.	.
S=c1[nH]nc(Cc2sc(-c3ccccc3)nc2-c2ccccc2)o1	-5	78*	-8	0	-1	50	22*
Cc1cc(C)c[n+](-c2nc3ccccc3nc2C(=C=[N-])C#N)c1	3	84*!	0	1	1	32	33*
O=[n+]1c2c(n([O-])c3cc(F)ccc31)CCCC2	-9	82*	-2	1	1	36	54*
CCc1cc2c(=O)c(-c3nc(C)cs3)coc2cc1O	12	82*	-7	0	-1	78*	-1
CN1CCN(C2=C(NS(=O)(=O)c3ccccc3)C(=O)c3ccccc3C2=O)CC1	-23	96*	-16	.	.	74*	90*
CCOC(=O)COc1ccc2cc(C(=O)OCC)c(=O)oc2c1	-3	110*	4	0	1	34	38*
Cn1ncc2c(Nc3ccc(-c4ccccc4)cc3)ncnc21	-7	25	-21	1	0	.	.
CCCS(=O)(=O)N1CCN(c2cc3c(cc2[N+](=O)[O-])n(C)c(=O)n3C)CC1	-5	78*	2	2	4	33	49*
COc1ccc(Nc2ccc(N3C(=O)CC(C)C3=O)cc2[N+](=O)[O-])cn1 (stereo not given)	-13	78*	12	0	0	41	39*

Screening results deposited in PubChem BioAssay by The Scripps Research Institute Molecular Screening Center.
